Assay results gathered from unrelated publications.
Protocols differ between the studies behind these lines.
Cell line: Vero
Read-out: cell growth or viability

The IC50 of `COc1cccc(CCNCc2c(N)nc(N)nc2-c2ccccc2)c1` is reported as > 100 µM (SRB).
`Oc1ncnc2cc(Nc3nc(-c4ccc(C(F)(F)F)cc4)cs3)ccc12` has an IC50 of > 50 µM (MTT).
For `N=C1C(Cl)=C(N)C(=O)c2[nH]cc(C(O)CO)c21` (centres unmarked), the IC50 was 14 µM (MTT; 72 h).
With `CC(C)(C)Nc1c(-c2ccccc2N)nc2cnccn12` the IC50 was 85 µM (MTT; 48 h).
`NNC(=O)c1ccncc1` gave an IC50 of > 450 µM (MTT; 72 h).
The IC50 of `CC1(C)N=C(N)N=C(N)N1c1ccc(Cl)cc1` is reported as > 100 µM (SRB).
For `N#Cc1nn(-c2ccc(N=Nc3ccccc3)cc2)c(=N)n(S(=O)(=O)c2ccc(N)cc2)c1=O`, the IC50 was 55.2 µM.
The IC50 of `Nc1nc(N)c(CNCCc2ccccc2F)c(C2CCCCC2)n1` is reported as 22 µM (SRB).
With `Oc1ccc(-c2csc(Nc3ccc4c(O)ncnc4c3)n2)cc1` the IC50 was > 50 µM (MTT).
`O=c1[nH]cc(F)c(=O)[nH]1` gave an IC50 of 5.19 µM (MTT; 72 h).
With `CC(C)(C)Nc1c(-c2ccc([N+](=O)[O-])cc2)nc2cnccn12` the IC50 was 80 µM (MTT; 48 h).
For `Cc1ccc(C)n1-c1ccc(-c2nnc(-c3c(Cl)cccc3Cl)[nH]2)cc1`, the IC50 was 229 µM (MTT; 72 h).
With `Nc1nc(N)c(CNCCc2ccc(Cl)cc2)c(C2CCCCC2)n1` the IC50 was 23 µM (SRB).
For `CN(C)c1ccc(-c2nc3cnccn3c2NC(C)(C)C)cc1`, the IC50 was > 100 µM (MTT; 48 h).
`Cc1[nH]c(=O)c(CNC(=O)c2ccc(F)nc2)c2c1CCCC2` gave an IC50 of > 50 µg/mL (MTT; 72 h).
The IC50 of `Nc1c(-c2ccc([N+](=O)[O-])cc2)nc2ccccn12` is reported as 74 µM (MTT; 48 h).
The IC50 of `NC1=NN(c2ccccc2)C(=O)C1=NNc1ccc(N=Nc2ccccc2)cc1` is reported as 44.6 µM.
The IC50 of `Cc1[nH]c(=O)c(CNC(=O)c2ccc([N+](=O)[O-])o2)c2c1CCCC2` is reported as > 50 µg/mL (MTT; 72 h).
With `Nc1ccc(-c2nc3cnccn3c2NC2CCCCC2)cc1` the IC50 was 75 µM (MTT; 48 h).
The IC50 of `Cc1ccc(C)n1-c1ccc(-c2nnc(-c3ccccc3Cl)[nH]2)cc1` is reported as 222 µM (MTT; 72 h).
`Oc1ncnc2cc(Nc3nc(-c4ccc(Br)cc4)cs3)ccc12` gave an IC50 of > 50 µM (MTT).
`COc1cccc(CCNCc2c(N)nc(N)nc2C2CCCCC2)c1` gave an IC50 of 23 µM (SRB).
With `CN(C)c1ccc(-c2nc3ccccn3c2N)cc1` the IC50 was 70 µM (MTT; 48 h).
For `Cc1ccc(C)n1-c1ccc(-c2nnc(-c3ccc(Br)cc3)[nH]2)cc1`, the IC50 was 231 µM (MTT; 72 h).
`CC(C)(C)Nc1c(-c2ccccc2[N+](=O)[O-])nc2ccccn12` gave an IC50 of 78 µM (MTT; 48 h).
With `CCc1nc(N)nc(N)c1-c1ccc(Cl)cc1` the IC50 was 27 µM (SRB).
`O=[N+]([O-])c1ccc(/C(O)=C/C(=S)S)cc1` has an IC50 of 255 µg/mL (MTT; 48 h).
`Oc1ncnc2cc(Nc3nc(-c4ccccc4)cs3)ccc12` has an IC50 of > 50 µM (MTT).
With `Nc1nc(N)c(CNCCc2cccc(F)c2)c(C2CCCCC2)n1` the IC50 was 25 µM (SRB).
For `COc1ccc(-c2csc(Nc3ccc4c(O)ncnc4c3)n2)cc1`, the IC50 was > 50 µM (MTT).
The IC50 of `COc1cccc2c1C(=O)c1c(O)c3c(c(O)c1C2=O)C[C@@](O)(C(=O)CO)C[C@@H]3O[C@H]1C[C@H](N)[C@H](O)[C@H](C)O1` is reported as 14 µM (MTT; 48 h).
The IC50 of `Nc1nc(N)c(CNCCc2ccccc2Cl)c(C2CCCCC2)n1` is reported as 21 µM (SRB).
